For data set [1], the system named is Rattus norvegicus. The experiment in a line: Volume of distribution in rat at 10 mg/kg, ip. The class given is ADME, organism-based. Further details: dose 10 mg/kg, route intraperitoneal. Particulars: in vivo. In a few lines: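 Intraperitoneal dose of 10 mg/kg in rats, given as sodium salt in sterile water; plasma PK parameters including volume of distribution.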

Data set [2] deals with Rattus norvegicus. Put plainly: AUC (0 to t) in rat at 10 mg/kg, ip. Further details: dose 10 mg/kg, route intraperitoneal. Particulars: in vivo. The format is ADME, organism-based, Plasma.
For data set [3], the system named is Rattus norvegicus. The experiment in a line: Tmax in rat at 10 mg/kg, po. The format is ADME, organism-based. Further details: dose 10 mg/kg, route oral. Particulars: in vivo.
Data set [4] concerns Rattus norvegicus. The experiment in a line: Cmax in rat at 10 mg/kg, po. The format is ADME, organism-based. Further details: dose 10 mg/kg, route oral. Particulars: in vivo. The essentials:
(§1)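 Sodium salts were given to rats by oral dose at 10 mg/kg in sterile water, with n = 3 or 5 animals per compound. Plasma concentration was measured over time to give Cmax, Tmax, terminal half-life and oral bioavailability (F). Brain and plasma were taken at or near Tmax.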

Data set [5] deals with Rattus norvegicus. The experiment in a line: (§2) Cmax in rat at 10 mg/kg, ip. The class given is ADME, organism-based. Further details: dose 10 mg/kg, route intraperitoneal. The settings on record: in vivo. In a few lines: (§3)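 Intraperitoneal dosing in rats at 10 mg/kg, sodium salt form, sterile water vehicle. Cmax is the maximum compound concentration detected in plasma, and terminal half-life was derived from the plasma profile.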

The subject of data set [6] is Rattus norvegicus. The experiment in a line: Volume of distribution in rat at 10 mg/kg, po. The class given is ADME, organism-based. Further details: dose 10 mg/kg, route oral. Particulars: in vivo. The essentials:
(§4)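 Rats dosed orally at 10 mg/kg as sodium salts in sterile water, n = 3 (n = 5 for one compound). Plasma sampled for PK parameters; brain and plasma harvested at or near Tmax for levels and brain:plasma ratio.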

The test system of data set [7] is Rattus norvegicus. Put plainly: AUC (0 to t) in rat at 10 mg/kg, po. Further details: dose 10 mg/kg, route oral. The settings on record: in vivo. The format is ADME, organism-based, Plasma. The essentials: (§5)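 Sodium salt given orally at 10 mg/kg in sterile water to rats, n = 3 (n = 5 for one compound). Plasma was sampled over time for Cmax, Tmax, AUC(0–t), t1/2 and oral bioavailability. Brain and plasma were harvested at or near Tmax to measure levels and the brain:plasma ratio.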

Data set [8] has as its system Rattus norvegicus. Put plainly: Volume of distribution in rat at 2 mg/kg, iv. The format is ADME, organism-based. The settings on record: in vivo. Further details: dose 2 mg/kg, route intravenous. The essentials:
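Intravenous dose of 2 mg/kg in rats, given as sodium salt in sterile water; plasma PK parameters including volume of distribution.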

A further data set has as its system Brain. Put plainly: Drug level in rat brain at 10 mg/kg, po. The format is ADME, organism-based. Further details: dose 10 mg/kg, route oral. Particulars: in vivo, read-out: Drug uptake. The essentials:
as §5

The test system of data set [9] is Rattus norvegicus. Put plainly: Ratio of drug level in brain to plasma in rat at 10 mg/kg, po.
A further data set has as its system Plasma. The experiment in a line: Plasma concentration in rat at 10 mg/kg, po. The class given is ADME, organism-based. Further details: dose 10 mg/kg, route oral. The settings on record: in vivo. In a few lines: as §4
Data set [10] concerns Rattus norvegicus. Put plainly: AUC (0 to t) in rat at 2 mg/kg, iv. The format is ADME, organism-based, Plasma. Further details: dose 2 mg/kg, route intravenous. The settings on record: in vivo.
The subject of data set [11] is Rattus norvegicus. Put plainly: Cmax in rat at 2 mg/kg, iv. The class given is ADME, organism-based. Further details: dose 2 mg/kg, route intravenous. Particulars: in vivo. The essentials: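 Rats received sodium salts intravenously at 2 mg/kg in sterile water. Cmax is the maximum compound concentration detected in plasma, and terminal half-life was derived from the plasma concentration–time profile.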

Data set [12] deals with Rattus norvegicus. The experiment in a line: Oral bioavailability in rat at 10 mg/kg. The class given is ADME, organism-based. The settings on record: in vivo. In a few lines:
as §1

Data set [13] is described as follows: as §2. The class given is ADME, organism-based. Further details: dose 10 mg/kg, route intraperitoneal. Particulars: in vivo. The essentials: as §3

SMILES strings stand for the structures.

The results in this text go back to ChEMBL document CHEMBL2177081, “Orally active metabotropic glutamate subtype 2 receptor positive allosteric modulators: structure-activity relationships and assessment in a rat model of nicotine dependence” (J Med Chem, 2012).

In the case of `O=C([O-])c1cc(-c2cccc(-c3ccc4c(c3)CN(C3CCCC3)C4=O)c2)ccc1Cl.[Na+]`, the Vd with Rattus norvegicus [1] came to 21.2 mL; with Rattus norvegicus [6], 96.2 mL. The AUCt in the data set on Rattus norvegicus [2] amounted to 3.23 µM·h; in the data set on Rattus norvegicus [7], 2.67 µM·h. Moreover, the Tmax with Rattus norvegicus [3] was 30 min. For the same compound, the Cmax is 400 nM in the data set with Rattus norvegicus [4] and 2000 nM in the data set on Rattus norvegicus [5].

Regarding `O=C([O-])c1cc(-c2cccc(COc3ccc4c(c3)CN(C3CCCC3)C4=O)c2)ccc1O.[Na+]`, the Vd was 4.3 mL in the data set on Rattus norvegicus [8] and 28 mL in the data set with Rattus norvegicus [6]. Further, the concentration in the data set on Brain came out at 7.1 nM; with Plasma it was 210 nM. In the data set on Rattus norvegicus [3], the Tmax is 30 min. Also, the Cmax with Rattus norvegicus [4] is 1600 nM; in the data set on Rattus norvegicus [11], 3900 nM. Besides, the BPR in the data set on Rattus norvegicus [9] was 0.0335. Further, the AUCt came to 2.57 µM·h in the data set with Rattus norvegicus [10] and 7.1 µM·h with Rattus norvegicus [7]. This compound gave a F in the data set with Rattus norvegicus [12] of 109.2%.

Take `COc1ccc(C(=O)[O-])cc1-c1cccc(COc2ccc3c(c2)CN(C2CCCC2)C3=O)c1.[Na+]`: the values for the Vd in the data set on Rattus norvegicus [8] and in the data set on Rattus norvegicus [6] were 4620 mL and 10875.2 mL, respectively. In addition, the concentration in the data set on Brain stood at 180 nM; in the data set with Plasma, 1460 nM. Further, the Tmax in the data set with Rattus norvegicus [3] is given as 30 min. Besides, the figures for the Cmax in the data set on Rattus norvegicus [4] and in the data set on Rattus norvegicus [11] were 4000 nM and 5600 nM, respectively. Besides, in the data set with Rattus norvegicus [9], the BPR came to 0.13. In addition, the AUCt in the data set with Rattus norvegicus [10] amounted to 6.7 µM·h; in the data set with Rattus norvegicus [7], 12 µM·h. Also, the F in the data set with Rattus norvegicus [12] was 84.8%.

For the compound `O=C([O-])c1cc(-c2cccc(COc3ccc4c(=O)n(C5CC5)sc4c3)c2)ccc1Cl.[Na+]`, the Vd in the data set on Rattus norvegicus [1] is 2.4 mL; in the data set on Rattus norvegicus [6], 4.1 mL. In addition, the AUCt in the data set with Rattus norvegicus [2] stood at 25.8 µM·h; with Rattus norvegicus [7], 61.5 µM·h. Besides, the results for the concentration with Brain and with Plasma were 30 nM and 800 nM, respectively. Moreover, the Tmax in the data set on Rattus norvegicus [3] came to 60 min. In addition, the Cmax in the data set on Rattus norvegicus [4] came out at 8500 nM; in data set [13] it was 9600 nM. In addition, the BPR in the data set on Rattus norvegicus [9] stood at 0.04.

With `O=C([O-])c1cc(-c2cccc(COc3ccc4c(c3)CN(C3CCCC3)C4=O)c2)ccc1Cl.[Na+]`, the Vd amounted to 0.6 mL in the data set with Rattus norvegicus [8] and 3 mL in the data set with Rattus norvegicus [6]. The Cmax with Rattus norvegicus [4] was determined as 3000 nM; in the data set with Rattus norvegicus [11], 28200 nM. The BPR with Rattus norvegicus [9] amounted to 0.039. Moreover, the AUCt amounted to 11.8 µM·h with Rattus norvegicus [10] and 42.5 µM·h in the data set with Rattus norvegicus [7]. Further, the F with Rattus norvegicus [12] is listed as 71.4%.

Usually Tmax stands for the time from dosing to the highest level. Usually Cmax stands for the maximum level reached in the sampled fluid or tissue.
